From ChEMBL document CHEMBL3860041, “Synthesis, biological evaluation and molecular modeling study of some new methoxylated 2-benzylthio-quinazoline-4(3H)-ones as nonclassical antifolates” (Bioorg Med Chem Lett, 2016)
≈ marks a conversion by molar mass, not a printed value.

Key:
Dihydrofolate reductase = target: T1, Dihydrofolate reductase (Bos taurus, UniProt P00376); test: Inhibition of bovine liver DHFR preincubated for 2 mins followed by addition of FH2 as substrate and NADPH
T1 sequence (P00376 whole entry): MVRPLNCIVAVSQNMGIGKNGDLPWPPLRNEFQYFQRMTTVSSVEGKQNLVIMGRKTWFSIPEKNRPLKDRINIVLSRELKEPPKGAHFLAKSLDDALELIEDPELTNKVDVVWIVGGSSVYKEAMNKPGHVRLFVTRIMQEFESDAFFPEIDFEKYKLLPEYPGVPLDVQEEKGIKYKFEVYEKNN

Staphylococcus aureus [1] = test: Antimicrobial activity against Staphylococcus aureus IFO 3060 at 200 ug/disc measured after 24 hrs by agar disc-diffusion method; format: functional; conditions: IFO 3060, 24 h, read-out: DIZ
Bacillus subtilis [2] = test: Antimicrobial activity against Bacillus subtilis IFO 3007 at 200 ug/disc measured after 24 hrs by agar disc-diffusion method; format: functional; conditions: IFO 3007, 24 h, read-out: DIZ
Escherichia coli [3] = test: Antimicrobial activity against Escherichia coli IFO 3301 at 200 ug/disc measured after 24 hrs by agar disc-diffusion method; format: functional; conditions: IFO 3301, 24 h, read-out: DIZ
Pseudomonas aeruginosa [4] = test: Antimicrobial activity against Pseudomonas aeruginosa IFO 3448 at 200 ug/disc measured after 24 hrs by agar disc-diffusion method; format: functional; conditions: IFO 3448, 24 h, read-out: DIZ
Candida albicans = test: Antimicrobial activity against Candida albicans IFO 0583 at 200 ug/disc measured after 48 hrs by agar disc-diffusion method; format: functional; conditions: IFO 0583, 48 h, read-out: DIZ
Staphylococcus aureus [5] = test: Antimicrobial activity against Staphylococcus aureus IFO 3060 measured after 24 hrs by microdilution method; format: functional; conditions: IFO 3060, 24 h
Bacillus subtilis [6] = test: Antimicrobial activity against Bacillus subtilis IFO 3007 measured after 24 hrs by microdilution method; format: functional; conditions: IFO 3007, 24 h
Pseudomonas aeruginosa [7] = test: Antimicrobial activity against Pseudomonas aeruginosa IFO 3448 measured after 24 hrs by microdilution method; format: functional; conditions: IFO 3448, 24 h
Escherichia coli [8] = test: microbe, parasite or virus in culture; conditions: IFO 3301, 24 h
[9] = Growth inhibition of human CNS cancer cells after 48 hrs by SRB assay; format: functional; conditions: Cancer cell lines
Summary of the method: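 Five-log dose range against NCI tumor cell lines, monitoring GI50, TGI and LC50 for each cell line; MG-MID values derived across the panel; 5-fluorouracil positive control.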

[10] = Growth inhibition of human leukemia cells after 48 hrs by SRB assay; format: functional; conditions: Leukemia cell
Summary of the method: (§1)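 Follow-up NCI panel testing over a 5-log dose range for each cell line. GI50, TGI and LC50 were monitored, with 5-fluorouracil run as the positive control. Values are grouped by tumour subpanel.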

[11] = Growth inhibition of human non-small cell lung cancer cells after 48 hrs by SRB assay; format: functional; conditions: Cancer cell lines; summary of the method: as §1
[12] = Growth inhibition of human colon cancer cells after 48 hrs by SRB assay; format: functional; conditions: Cancer cell lines; summary of the method: as §1
[13] = Growth inhibition of human melanoma cells after 48 hrs by SRB assay; format: functional; conditions: Melanoma cell; summary of the method: as §1
[14] = Growth inhibition of human ovarian cancer cells after 48 hrs by SRB assay; format: functional; conditions: Cancer cell lines; summary of the method: as §1
[15] = Growth inhibition of human renal cancer cells after 48 hrs by SRB assay; format: functional; conditions: Cancer cell lines; summary of the method: as §1
[16] = Growth inhibition of human prostate cancer cells after 48 hrs by SRB assay; format: functional; conditions: Cancer cell lines; summary of the method: as §1
[17] = Growth inhibition of human breast cancer cells after 48 hrs by SRB assay; format: functional; conditions: Cancer cell lines; summary of the method: as §1

Compound: COc1cc2nc(SCc3cc(OC)c(OC)c(OC)c3)n(-c3ccccc3)c(=O)c2cc1OC
- IC50 (Dihydrofolate reductase): 0.9 µM
- zone of inhibition at 200 µg/disc (Staphylococcus aureus [1]): 15 mm
- zone of inhibition at 200 µg/disc (Bacillus subtilis [2]): 19 mm
- zone of inhibition at 200 µg/disc (Escherichia coli [3]): 18 mm
- zone of inhibition at 200 µg/disc (Pseudomonas aeruginosa [4]): 16 mm
- zone of inhibition at 200 µg/disc (Candida albicans): 8 mm
- MIC (Staphylococcus aureus [5]): 8 µg/mL (≈ 16.2 µM)
- MIC (Bacillus subtilis [6]): 8 µg/mL (≈ 16.2 µM)
- MIC (Pseudomonas aeruginosa [7]): 8 µg/mL (≈ 16.2 µM)
- MIC (Escherichia coli [8]): 8 µg/mL (≈ 16.2 µM)

Compound: COc1cc(CSc2nc3ccc(C)cc3c(=O)n2-c2ccc(Cl)cc2)cc(OC)c1OC
- IC50 (Dihydrofolate reductase): 0.9 µM

Compound: COc1ccc(-n2c(SCc3cc(OC)c(OC)c(OC)c3)nc3cc(OC)c(OC)cc3c2=O)cc1
- IC50 (Dihydrofolate reductase): 1.2 µM

Compound: COc1ccc(CSc2nc3cc(OC)c(OC)cc3c(=O)n2Cc2ccccc2)cc1
- IC50 (Dihydrofolate reductase): 0.8 µM

Compound: COc1ccc(CSc2nc3ccc(Cl)cc3c(=O)n2Cc2ccccc2)cc1
- IC50 (Dihydrofolate reductase): 1.1 µM

Compound: COc1ccc(CSc2nc3ccc(C)cc3c(=O)n2-c2ccc(Cl)cc2)cc1
- IC50 (Dihydrofolate reductase): 0.1 µM

Compound: COc1ccc(-n2c(SCc3cc(OC)c(OC)c(OC)c3)nc3ccc(Cl)cc3c2=O)c(OC)c1
- IC50 (Dihydrofolate reductase): 4 µM

Compound: COc1ccc(CSc2nc3ccc(Cl)cc3c(=O)n2-c2ccc(OC)cc2)cc1
- IC50 (Dihydrofolate reductase): 0.1 µM

Compound: O=c1[nH]cc(F)c(=O)[nH]1 [FLUOROURACIL]
- TGI [9]: > 100 µM
- TGI [10]: > 100 µM
- CC50 ([10]; read-out: LC50 (the source's name)): > 100 µM
- GI50 [11]: > 100 µM
- TGI [11]: > 100 µM
- GI50 [12]: 8.4 µM
- TGI [12]: > 100 µM
- GI50 [13]: 70.6 µM
- TGI [13]: > 100 µM
- GI50 [14]: 61.4 µM
- TGI [14]: > 100 µM
- GI50 [15]: 45.6 µM
- TGI [15]: > 100 µM
- GI50 [16]: 22.7 µM
- TGI [16]: > 100 µM
- GI50 [17]: 76.4 µM
- TGI [17]: > 100 µM

Compound: COc1cc(CSc2nc3ccc(Cl)cc3c(=O)n2-c2ccc(C)cc2)cc(OC)c1OC
- IC50 (Dihydrofolate reductase): 3 µM

Compound: COc1ccc(CSc2nc3ccc(Cl)cc3c(=O)n2-c2ccccc2OC)cc1
- IC50 (Dihydrofolate reductase): 0.8 µM

Compound: COc1ccc(CSc2nc3ccc(Cl)cc3c(=O)n2-c2ccc(Cl)cc2)cc1
- IC50 (Dihydrofolate reductase): 3 µM

Compound: COc1ccc(CSc2nc3ccc(C)cc3c(=O)n2Cc2ccccc2)cc1
- IC50 (Dihydrofolate reductase): 0.01 µM

Compound: COc1cc2nc(SCc3cc(OC)c(OC)c(OC)c3)n(-c3ccc(Cl)cc3)c(=O)c2cc1OC
- IC50 (Dihydrofolate reductase): 0.9 µM
- zone of inhibition at 200 µg/disc (Staphylococcus aureus [1]): 22 mm
- zone of inhibition at 200 µg/disc (Bacillus subtilis [2]): 26 mm
- zone of inhibition at 200 µg/disc (Escherichia coli [3]): 18 mm
- zone of inhibition at 200 µg/disc (Pseudomonas aeruginosa [4]): 12 mm
- zone of inhibition at 200 µg/disc (Candida albicans): 8 mm
- MIC (Staphylococcus aureus [5]): 4 µg/mL (≈ 7.56 µM)
- MIC (Bacillus subtilis [6]): 2 µg/mL (≈ 3.78 µM)
- MIC (Escherichia coli [8]): 8 µg/mL (≈ 15.1 µM)

Compound: Clc1ccccc1C(c1ccccc1)(c1ccccc1)n1ccnc1 [CLOTRIMAZOLE]
- zone of inhibition at 200 µg/disc (Candida albicans): 21 mm

Compound: COc1ccc(CSc2nc3ccc(C)cc3c(=O)n2-c2ccc(C)cc2)cc1
- IC50 (Dihydrofolate reductase): 1 µM

Compound: COc1ccc(CSc2nc3cc(OC)c(OC)cc3c(=O)n2-c2ccc(OC)cc2)cc1
- IC50 (Dihydrofolate reductase): 0.8 µM
